One data set has as its system Blood. As to the kind of experiment: Biodistribution in mouse S180 cells xenografted Kunming mouse blood at 10 to 20 uCi, iv after 120 mins by gamma counting. The data set is classed as ADME, organism-based, CCRF S-180. To be noted: in vivo, 2 h.
A short description of data set [1]: Ratio of drug uptake in tumor to brain of mouse S180 cells xenografted Kunming mouse at 10 to 20 uCi, iv after 15 mins by gamma counting. The data set is classed as ADME, organism-based, CCRF S-180. To be noted: in vivo, 0.25 h.
Data set [2] can be described thus: Biodistribution in mouse S180 cells xenografted Kunming mouse tumor at 10 to 20 uCi, iv after 15 mins by gamma counting. In kind it is ADME, organism-based, Neoplasm, CCRF S-180. Particulars: in vivo, 0.25 h.
Data set [3] relates to Muscle tissue. As to the kind of experiment: Biodistribution in mouse S180 cells xenografted Kunming mouse muscle at 10 to 20 uCi, iv after 120 mins by gamma counting. The data set is classed as ADME, organism-based, CCRF S-180. Particulars: in vivo, 2 h.
Data set [4] relates to Stomach. As to the kind of experiment: Biodistribution in mouse S180 cells xenografted Kunming mouse stomach at 10 to 20 uCi, iv after 30 mins by gamma counting. In kind it is ADME, organism-based, CCRF S-180. Particulars: in vivo, 0.5 h. The method in brief: (§1)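 Female Kunming mice with subcutaneous S180 tumors (5 × 10^6 cells into right front flank, no anesthesia), used 7–14 days after inoculation at 18–22 g. Tracer in saline (10–20 µCi, 100 µL) given by tail vein; mice killed at 5, 15, 30, 60 and 120 min. Tissues excised, blotted, weighed and gamma-counted with decay correction. Reported as %ID/g, mean ± SD, n = 4.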

The test system of data set [5] is Stomach. Description: Biodistribution in mouse S180 cells xenografted Kunming mouse stomach at 10 to 20 uCi, iv after 120 mins by gamma counting. Particulars: in vivo, 2 h. In kind it is ADME, organism-based, CCRF S-180. The method in brief: as §1
Another data set deals with Pancreas. Description: Biodistribution in mouse S180 cells xenografted Kunming mouse pancreas at 10 to 20 uCi, iv after 60 mins by gamma counting. In kind it is ADME, organism-based, CCRF S-180. Particulars: in vivo, 1 h.
Data set [6] in a line: Biodistribution in mouse S180 cells xenografted Kunming mouse tumor at 10 to 20 uCi, iv after 120 mins by gamma counting. In kind it is ADME, organism-based, Neoplasm, CCRF S-180. To be noted: in vivo, 2 h.
Another data set relates to Lung. As to the kind of experiment: Biodistribution in mouse S180 cells xenografted Kunming mouse lung at 10 to 20 uCi, iv after 30 mins by gamma counting. In kind it is ADME, organism-based, CCRF S-180. To be noted: in vivo, 0.5 h.
Data set [7] has as its system Heart. As to the kind of experiment: Biodistribution in mouse S180 cells xenografted Kunming mouse heart at 10 to 20 uCi, iv after 60 mins by gamma counting. The data set is classed as ADME, organism-based, CCRF S-180. To be noted: in vivo, 1 h.
The test system of data set [8] is Muscle tissue. Description: Biodistribution in mouse S180 cells xenografted Kunming mouse muscle at 10 to 20 uCi, iv after 15 mins by gamma counting. Particulars: in vivo, 0.25 h. The data set is classed as ADME, organism-based, CCRF S-180.
Another data set has as its system Liver. Description: Biodistribution in mouse S180 cells xenografted Kunming mouse liver at 10 to 20 uCi, iv after 30 mins by gamma counting. In kind it is ADME, organism-based, CCRF S-180. To be noted: in vivo, 0.5 h.
Data set [9] in a line: Octanol-water partition coefficient, log P at pH 7.4 after 5 mins. The data set is classed as physicochemical. A digest of the protocol: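 Shake-flask partition using 2.5 mL n-octanol and 2.5 mL 0.01 M PBS pH 7.4, with 0.01 mL radioactive sample added. Mixed vigorously for 5 min at room temperature, then centrifuged. Radioactivity counted in 0.01 mL of each phase.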
Data set [10] in a line: Ratio of drug uptake in tumor to brain of mouse S180 cells xenografted Kunming mouse at 10 to 20 uCi, iv after 30 mins by gamma counting. Particulars: in vivo, 0.5 h. The data set is classed as ADME, organism-based, CCRF S-180.
Data set [11] has as its system Stomach. As to the kind of experiment: Biodistribution in mouse S180 cells xenografted Kunming mouse stomach at 10 to 20 uCi, iv after 5 mins by gamma counting. In kind it is ADME, organism-based, CCRF S-180. Particulars: in vivo. The method in brief: as §1
Data set [12] can be described thus: Ratio of drug uptake in tumor to muscle of mouse S180 cells xenografted Kunming mouse at 10 to 20 uCi, iv after 120 mins by gamma counting. The data set is classed as ADME, organism-based, CCRF S-180. Particulars: in vivo, 2 h.
In data set [13] the test system is Stomach. As to the kind of experiment: Biodistribution in mouse S180 cells xenografted Kunming mouse stomach at 10 to 20 uCi, iv after 15 mins by gamma counting. In kind it is ADME, organism-based, CCRF S-180. Particulars: in vivo, 0.25 h. A digest of the protocol: as §1
Data set [14] concerns Heart. As to the kind of experiment: Biodistribution in mouse S180 cells xenografted Kunming mouse heart at 10 to 20 uCi, iv after 15 mins by gamma counting. The data set is classed as ADME, organism-based, CCRF S-180. To be noted: in vivo, 0.25 h.
For the next data set, the system named is Plasma. Description: Metabolic stability in mouse plasma at 100 to 150 uCi after 3 hrs by HPLC analysis. In kind it is ADME, cell-free. A digest of the protocol: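 Radiotracer (100–150 µCi, 50 µL) incubated in 0.5 mL mouse plasma for 3 h. Plasma then mixed with 1 mL CH3CN and centrifuged 5 min at 13,200 rpm. Supernatant passed through a C18 Sep-Pak and analysed by HPLC.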

Data set [15] concerns Muscle tissue. Description: Biodistribution in mouse S180 cells xenografted Kunming mouse muscle at 10 to 20 uCi, iv after 30 mins by gamma counting. To be noted: in vivo, 0.5 h. In kind it is ADME, organism-based, CCRF S-180.
For data set [16], the system named is Muscle tissue. Description: Biodistribution in mouse S180 cells xenografted Kunming mouse muscle at 10 to 20 uCi, iv after 60 mins by gamma counting. In kind it is ADME, organism-based, CCRF S-180. To be noted: in vivo, 1 h.
A further data set deals with Kidney. Description: Biodistribution in mouse S180 cells xenografted Kunming mouse kidney at 10 to 20 uCi, iv after 30 mins by gamma counting. In kind it is ADME, organism-based, CCRF S-180. Particulars: in vivo, 0.5 h.
The subject of data set [17] is Stomach. Description: Biodistribution in mouse S180 cells xenografted Kunming mouse stomach at 10 to 20 uCi, iv after 60 mins by gamma counting. The data set is classed as ADME, organism-based, CCRF S-180. Particulars: in vivo, 1 h. A digest of the protocol: as §1
The nature of data set [18]: Ratio of drug uptake in tumor to blood of mouse S180 cells xenografted Kunming mouse at 10 to 20 uCi, iv after 30 mins by gamma counting. The data set is classed as ADME, organism-based, CCRF S-180. To be noted: tumour, 0.5 h.

Experimental findings from ChEMBL document CHEMBL1156163, “(18)F Labeled benzimidazole derivatives as potential radiotracer for positron emission tomography (PET) tumor imaging” (Bioorg Med Chem, 2010) are described below.

The term logD denotes the decadic logarithm of the distribution of all forms, ionised or not, between an organic phase and buffer at a given pH. The low end stands for lower lipophilicity, the high end for higher lipophilicity.

Regarding `CCCc1nc2c(C)cc(C(=O)O)cc2n1CC[18F]`, the Drug uptake is given as 0.3 % ID/g in the data set on Blood; 1.41 % ID/g in [2]; 0.19 % ID/g with Muscle tissue [3]; 3.87 % ID/g in the data set on Stomach [4]; 1.14 % ID/g in the data set with Stomach [5]; 0.67 % ID/g in the data set with Pancreas. The Drug uptake is on record as 0.49 % ID/g in data set [6]; 3.49 % ID/g in the data set on Lung; 1.08 % ID/g in the data set with Heart [7]; 1.22 % ID/g with Muscle tissue [8]; 2.53 % ID/g in the data set on Liver; 5.52 % ID/g with Stomach [11]. Besides, the Drug uptake in the data set on Stomach [13] came out at 4.33 % ID/g; in the data set with Heart [14], 2.66 % ID/g; in the data set with Muscle tissue [15], 1.17 % ID/g; in the data set on Muscle tissue [16], 0.62 % ID/g; with Kidney, 7.4 % ID/g; in the data set on Stomach [17] it was 3.23 % ID/g. In addition, the Ratio is listed as 3.2 in data set [1], 4.81 in data set [10], 2.58 in data set [12] and 1.09 in data set [18]. The log distribution coefficient (logD) at 5 min in [9] is -0.5. The Stability result with Plasma is given as “Stable”.
In the case of `N[C@@H](Cc1ccc(OCC[18F])cc1)C(=O)O` [FLORETYROSINE F18], the Drug uptake with Blood is on record as 1.12 % ID/g; in data set [2], 2.5 % ID/g; in the data set with Muscle tissue [3], 2.1 % ID/g; with Pancreas, 0.03 % ID/g; in [6] it was 2.15 % ID/g; in the data set on Lung, 8.57 % ID/g. Also, the Drug uptake is on record as 3.14 % ID/g in the data set with Heart [7]; 3.34 % ID/g in the data set with Muscle tissue [8]; 4.23 % ID/g in the data set on Liver; 3.41 % ID/g in the data set on Heart [14]; 2.69 % ID/g in the data set with Muscle tissue [15]; 2.37 % ID/g in the data set with Muscle tissue [16]. This compound also displayed a Drug uptake in the data set with Kidney of 2.38 % ID/g. The Ratio in data set [1] is reported as 2.43; in [10], 2.54; in data set [12] it was 1.02; in data set [18] it was 1.02.
Regarding `OC[C@H]1O[C@@H](O)[C@H]([18F])[C@@H](O)[C@@H]1O` [FLUDEOXYGLUCOSE-F18], the Drug uptake in the data set with Blood came to 0.11 % ID/g; in [2], 1.56 % ID/g; in the data set on Muscle tissue [3], 0.78 % ID/g; in the data set on Pancreas it was 0.83 % ID/g; in data set [6] it was 1.7 % ID/g; in the data set with Lung, 0.64 % ID/g. The Drug uptake worked out at 3.24 % ID/g in the data set with Heart [7]; 1.14 % ID/g in the data set with Muscle tissue [8]; 0.23 % ID/g with Liver; 2.5 % ID/g with Heart [14]; 1.07 % ID/g with Muscle tissue [15]; 0.97 % ID/g in the data set on Muscle tissue [16]. In the data set on Kidney, this compound yielded a Drug uptake of 0.61 % ID/g. Moreover, the Ratio turned out to be 0.59 in data set [1], 0.61 in data set [10] and 2.2 in [12].
